Assay [1] in a line: HUVEC growth inhibition – cell-based, human, primary screen (AID 575).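 Also: 100% = median of untreated cell wells with 0.1% DMSO on each plate.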 The following applies: HUVEC proliferation, CellTiter-Glo luminescence, 72 h; at 10 µM; stronger effect = lower value. The method in brief: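 Timing: 72 h treatment at 37 °C; material: HUVEC primary cells; technique: CellTiter-Glo luminescence measuring cellular ATP; controls: vehicle and MePR control wells; measure: percent of median DMSO-control luminescence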

A short description of assay [2]: growth inhibitors of H69AR lung tumor, primary screen, human, duplicate replicates (AID 580;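 active = viability at or under a set limit in both replicates, limit being median viability minus 3 SD, cut at about 48% in these data, passing the limit was not always enough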;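 also: 100% = mean luminescence of untreated wells and 0% = no signal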). The note with it: H69AR lung tumor cells viability, ATP luminescence, 72 h; at 10 µM; stronger effect = lower value.
A short description of assay [3]: reversal of MRP1-mediated doxorubicin resistance, pilot screen, H69AR cells, doxorubicin co-treatment (AID 601;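 active = viability loss from added drug above about 55%, and viability with drug at most 40%, in both replicates, limit read from the data, passing the limit was not always enough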). The following applies: CellTiter-Glo, 72 h, at 10 µM; for differential viability (reversal): stronger effect = higher value.
Assay [4] is described as follows: 384-well plate pilot, post-Golgi transport modulator project, inhibition of yeast transport mutant growth (AID 636; in the data active = inhibition above about 31%). The following applies: absorbance 615 nm, about 18 h, stronger effect = higher value.
Assay [5] is described as follows: growth suppression of yeast trafficking mutant, preliminary HTS, modulators of trafficking downstream of Golgi apparatus project, 1536-format plate, OD 615 nm (AID 637; in the data active = inhibition above about 30%). The following applies: yeast transport mutant growth, absorbance 615 nm, 18 h; stronger effect = higher value.
[6] abbreviates: H69AR cells + 2 uM doxorubicin, measured here: viability with 2 uM doxorubicin, stronger effect = lower value.
[7] abbreviates: H69AR cells, compound alone cytotoxicity.

Molecules are shown by their SMILES. Calls of active or inactive are those of the source.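 The calls were made as follows, unless noted: active = viability at or below 30% in both replicate assays; inconclusive = viability at or below 30% in just one of the two assays; inactive = the rest.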

Turning to `COc1ccc(-n2c(N)c(C(=O)NCc3ccco3)c3nc4ccccc4nc32)c(OC)c1`, the viability is 61.8% (inactive) in assay [1], 11% (active) in assay [2], 12.4% in assay [3] (setting [6]) and 11% in assay [3] (setting [7]). For the same compound, the differential viability (reversal) in assay [3] (H69AR cells + 2 uM doxorubicin) is -1.38% (inactive). Moreover, the inhibition in assay [4] is -0.8% (inactive); in assay [5], -0.16% (inactive).
On to `O=C(Nc1ccc2c(c1)C(=O)N(C1CCCCC1)C2=O)C1CCCO1` (stereo not given), for which the viability was 90.8% (inactive) in assay [1], 90.9% (inactive) in assay [2], 92.6% in assay [3] (setting [6]) and 90.9% in assay [3] (setting [7]). Moreover, the differential viability (reversal) in assay [3] (H69AR cells + 2 uM doxorubicin) is -1.69% (inactive). For the same compound, the inhibition in assay [4] is -3.33% (inactive); in assay [5], -0.63% (inactive).
Turning to `Cc1ccccc1NC(=O)c1ccccc1`, the viability is 103% (inactive) in assay [1], 99.6% (inactive) in assay [2], 87.8% in assay [3] (setting [6]) and 99.6% in assay [3] (setting [7]). Besides, the differential viability (reversal) in assay [3] (H69AR cells + 2 uM doxorubicin) is 11.8% (inactive). Besides, the inhibition in assay [4] was -5.92% (inactive); in assay [5], 2.7% (inactive).
For `S=c1[nH]ncn1-c1ccccn1`, the viability in assay [1] was 81.6% (inactive); in assay [2], 93.9% (inactive); in assay [3] (setting [6]), 98.6%; in assay [3] (setting [7]), 93.9%. Besides, in assay [3] (H69AR cells + 2 uM doxorubicin), the differential viability (reversal) was -4.69% (inactive). Moreover, the inhibition is -5.33% (inactive) in assay [4] and -0.63% (inactive) in assay [5].
In the case of `CCc1nnc(NC(=O)CCC(=O)Nc2ccccc2)s1`, the viability in assay [1] is 94.8% (inactive); in assay [2], 90% (inactive); in assay [3] (setting [6]), 92.9%; in assay [3] (setting [7]) it was 90%. Also, the differential viability (reversal) in assay [3] (H69AR cells + 2 uM doxorubicin) is -2.88% (inactive). Further, the inhibition in assay [4] was -4.27% (inactive); in assay [5], 5.71% (inactive).
Take `COc1ccc(OC)c(NC(=O)Cc2coc3ccc(C)cc23)c1`: the viability is 76.7% (inactive) in assay [1], 82.1% (inactive) in assay [2], 78.3% in assay [3] (setting [6]) and 82.1% in assay [3] (setting [7]). Moreover, in assay [3] (H69AR cells + 2 uM doxorubicin), the differential viability (reversal) was 3.86% (inactive). Moreover, the inhibition was -6.05% (inactive) in assay [4] and 0.48% (inactive) in assay [5].
`CCC1(CC)C(=O)N(C)C(=O)NC1=NCc1ccccc1`: the viability in assay [1] is 110% (inactive); in assay [2], 93.1% (inactive); in assay [3] (setting [6]), 94.7%; in assay [3] (setting [7]) it was 93.1%. Further, the differential viability (reversal) in assay [3] (H69AR cells + 2 uM doxorubicin) is -1.67% (inactive). The inhibition is -7.07% (inactive) in assay [4] and 3.02% (inactive) in assay [5].
On to `CS(=O)(=O)N(CC(=O)N1CCCCCC1)c1ccccc1`, for which the viability in assay [1] was 95.2% (inactive); in assay [2] it was 98.2% (inactive); in assay [3] (setting [6]) it was 90%; in assay [3] (setting [7]), 98.2%. For the same compound, the differential viability (reversal) in assay [3] (H69AR cells + 2 uM doxorubicin) is 8.29% (inactive). Also, the inhibition was -5.79% (inactive) in assay [4] and 1.9% (inactive) in assay [5].
Consider `CC1(c2ccc(OC(F)F)cc2)NC(=O)N(CC(=O)Nc2ccc3c(c2)OCO3)C1=O` (stereo not given), for which the viability was 81.6% (inactive) in assay [1], 91.7% (inactive) in assay [2], 94.7% in assay [3] (setting [6]) and 91.7% in assay [3] (setting [7]). In assay [3] (H69AR cells + 2 uM doxorubicin), the differential viability (reversal) was -2.95% (inactive). Moreover, the inhibition in assay [4] was -5.71% (inactive); in assay [5], -3.65% (inactive).
On to `COc1ccc(CCNc2oc(Cc3cccc4ccccc34)nc2C#N)cc1OC`, for which the viability was 68.8% (inactive) in assay [1], 73.1% (inactive) in assay [2], 80.4% in assay [3] (setting [6]) and 73.1% in assay [3] (setting [7]). The differential viability (reversal) in assay [3] (H69AR cells + 2 uM doxorubicin) was -7.3% (inactive). Moreover, the inhibition was -5.07% (inactive) in assay [4] and 1.9% (inactive) in assay [5].
For `O=C(NC1CC2CCC1C2)c1ccc(CN2CCOCC2)cc1` (stereo not given), the viability in assay [1] is 99.9% (inactive); in assay [2], 96.9% (inactive); in assay [3] (setting [6]), 93.9%; in assay [3] (setting [7]) it was 96.9%. In addition, the differential viability (reversal) in assay [3] (H69AR cells + 2 uM doxorubicin) is 2.98% (inactive). Moreover, the inhibition was -2.89% (inactive) in assay [4] and -2.7% (inactive) in assay [5].
As to `CCC(=O)n1nc(-c2ccco2)nc1N`, the viability is 113% (inactive) in assay [1], 110% (inactive) in assay [2], 98.2% in assay [3] (setting [6]) and 110% in assay [3] (setting [7]). In assay [3] (H69AR cells + 2 uM doxorubicin), the differential viability (reversal) was 11.3% (inactive). Also, the inhibition was 0.53% (inactive) in assay [4] and 5.4% (inactive) in assay [5].
In the case of `Cc1nc2ccccc2c(=O)n1NC(=O)c1ccc(F)cc1Cl`, the viability in assay [1] is 103% (inactive); in assay [2], 94.2% (inactive); in assay [3] (setting [6]) it was 98.4%; in assay [3] (setting [7]) it was 94.2%. The differential viability (reversal) in assay [3] (H69AR cells + 2 uM doxorubicin) was -4.19% (inactive). The inhibition in assay [4] was -4.34% (inactive); in assay [5] it was 2.22% (inactive).
`O=C(Nc1cc(C(F)(F)F)ccc1Cl)C1CCN(c2nnc(-n3cccc3)s2)CC1`: the viability in assay [1] is 80.2% (inactive); in assay [2], 70.9% (inactive); in assay [3] (setting [6]), 63.3%; in assay [3] (setting [7]), 70.9%. Moreover, the differential viability (reversal) in assay [3] (H69AR cells + 2 uM doxorubicin) is 7.64% (inactive). Further, the values for the inhibition in assay [4] and in assay [5] were -6% (inactive) and 2.22% (inactive), respectively.
As for `C=CCNc1oc(-c2cccc3ccccc23)nc1C#N`, the viability is 92.5% (inactive) in assay [1], 84.8% (inactive) in assay [2], 84.1% in assay [3] (setting [6]) and 84.8% in assay [3] (setting [7]). Also, in assay [3] (H69AR cells + 2 uM doxorubicin), the differential viability (reversal) is 0.75% (inactive). Moreover, the values for the inhibition in assay [4] and in assay [5] were -5.47% (inactive) and -0.95% (inactive), respectively.
Consider `CC(=O)OC(C(=O)NCc1ccco1)c1cccnc1` (stereo not given), for which the viability in assay [1] is 104% (inactive); in assay [2], 87% (inactive); in assay [3] (setting [6]), 83.6%; in assay [3] (setting [7]), 87%. In addition, the differential viability (reversal) in assay [3] (H69AR cells + 2 uM doxorubicin) was 3.39% (inactive). In addition, the inhibition is -2.08% (inactive) in assay [4] and 2.86% (inactive) in assay [5].
On to `CCN(CC)CCCN1C(=O)C(=O)/C(=C(/O)c2ccc(C)cc2)C1c1ccccn1` (stereo not given), for which the viability in assay [1] is 98.7% (inactive); in assay [2] it was 91.8% (inactive); in assay [3] (setting [6]), 93.6%; in assay [3] (setting [7]), 91.8%. Besides, the differential viability (reversal) in assay [3] (H69AR cells + 2 uM doxorubicin) was -1.81% (inactive). For the same compound, the inhibition in assay [4] was 6.4% (inactive); in assay [5] it was -4.44% (inactive).
As for `O=C(Cn1cnc2sc(-c3ccccc3)cc2c1=O)N1CCOCC1`, the viability is 116% (inactive) in assay [1], 97% (inactive) in assay [2], 93.4% in assay [3] (setting [6]) and 97% in assay [3] (setting [7]). Moreover, the differential viability (reversal) in assay [3] (H69AR cells + 2 uM doxorubicin) is 3.61% (inactive). Further, the inhibition in assay [4] is -1.58% (inactive); in assay [5], 1.75% (inactive).
As to `CN(C)S(=O)(=O)Nc1ccccc1C(N)=O`, the viability was 90.8% (inactive) in assay [1], 98.4% (inactive) in assay [2], 84.6% in assay [3] (setting [6]) and 98.4% in assay [3] (setting [7]). Besides, the differential viability (reversal) in assay [3] (H69AR cells + 2 uM doxorubicin) is 13.8% (inactive). Further, the values for the inhibition in assay [4] and in assay [5] were -6% (inactive) and 0.63% (inactive), respectively.
With `Cc1ccc(-c2ccc(/C=N/n3cnnc3)o2)cc1Cl`, the viability in assay [1] was 87.2% (inactive); in assay [2], 101% (inactive); in assay [3] (setting [6]), 96.3%; in assay [3] (setting [7]), 101%. Further, in assay [3] (H69AR cells + 2 uM doxorubicin), the differential viability (reversal) was 4.54% (inactive). The inhibition in assay [4] is -2.08% (inactive); in assay [5], 86.2% (active).

For the origin of these results see PubChem BioAssay.
